ChEMBL document CHEMBL1133953, “Modulation of human mammary cell sensitivity to paclitaxel by new quinoline sulfonamides” (Bioorg Med Chem Lett, 2001)
“And” between values parts separate entries of the source, which are not always exact repeats. Identical values can stand only once.

How the values were obtained:
MDA-MB-435 [1] = test: Inhibition of LCC6-MDR-MDR1 transfected cell line growth was determined at 10 uM; assay type: functional; conditions: Homo sapiens
MDA-MB-435 [2] = test: Cytotoxicity against paclitaxel resistant LCC6-MDR-MDR1 transfected cell line; assay type: functional, cell-based; conditions: Homo sapiens
MDA-MB-435 [3] = test: Cytotoxicity against paclitaxel sensitive LCC6-WT-human breast carcinoma cell line; assay type: functional, cell-based
MDA-MB-435 [4] = test: Inhibition of LCC6-WT-human breast carcinoma cell line growth was determined at 10 uM; assay type: functional
MDA-MB-435 [5] = test: Percent reduction of inhibitory concentration against LCC6-MDR human breast cancer cell line at 5 uM concentration; assay type: functional; conditions: for Reduction: in the assay text read “at 1 uM concentration” for “at 5 uM concentration”
Method in brief: (§1)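 Paclitaxel was tested against MDR1-transfected LCC6-MDR cells while co-administered with each reversal agent at fixed concentrations (four levels overall). Paclitaxel IC50 was determined under each condition. Percent IC50 reduction, taken as reversal activity, was calculated relative to paclitaxel alone.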

MDA-MB-435 [6] = test: Reversal activity against LCC6-MDR human breast carcinoma cell line; assay type: functional; method in brief: as §1
MDA-MB-435 [7] = test: Inhibition of LCC6-MDR human breast carcinoma cell line growth was determined at 1 uM; No growth inhibition; assay type: functional, cell-based
MDA-MB-435 [8] = test: Inhibition of LCC6-MDR human breast carcinoma cell line growth was determined at 5 uM; No growth inhibition; assay type: functional, cell-based
MDA-MB-435 [9] = test: Percent reduction of inhibitory concentration against LCC6-MDR human breast cancer cell line at 1 uM concentration
MDA-MB-435 [10] = test: Inhibitory concentration against LCC6-MDR human breast cancer cell line; assay type: functional, cell-based; method in brief: as §1

IC50 reduction (MDA-MB-435 [5]) | SMILES | IC50 (MDA-MB-435 [2]) | IC50 (MDA-MB-435 [3]) | inhibition (MDA-MB-435 [7]) | inhibition (MDA-MB-435 [8]) | other results
– | O=S(=O)(c1ccc2ccccc2c1)N(CCCCNc1ccnc2cc(Cl)ccc12)Cc1ccccc1 | > 10000 nM | > 10000 nM | – | – | inhibition at 10 µM (MDA-MB-435 [1]): 3%; inhibition at 10 µM (MDA-MB-435 [4]): 6%
99% and 54% and 39% | CC(=O)O[C@H]1C(=O)[C@@]2(C)C([C@H](OC(=O)c3ccccc3)[C@]3(O)C[C@H](OC(=O)[C@H](O)[C@@H](NC(=O)c4ccccc4)c4ccccc4)C(C)=C1C3(C)C)[C@]1(OC(C)=O)CO[C@@H]1C[C@@H]2O.O=S(=O)(c1ccc2ccccc2c1)N(CCCCCCNc1ccnc2cc(Cl)ccc12)Cc1ccccc1 (some centres undefined) [listing 1 of 2 here] | – | – | – | – | Reversal activity (MDA-MB-435 [6]): 99%
– | CC(=O)O[C@H]1C(=O)[C@@]2(C)C([C@H](OC(=O)c3ccccc3)[C@]3(O)C[C@H](OC(=O)[C@H](O)[C@@H](NC(=O)c4ccccc4)c4ccccc4)C(C)=C1C3(C)C)[C@]1(OC(C)=O)CO[C@@H]1C[C@@H]2O.COc1cc(NC(C)CCCNS(=O)(=O)c2ccc3ccccc3c2)c2ncccc2c1 (some centres undefined) [listing 1 of 2 here] | – | – | No inhibition | No inhibition | –
97% | CC(=O)O[C@H]1C(=O)[C@@]2(C)C([C@H](OC(=O)c3ccccc3)[C@]3(O)C[C@H](OC(=O)[C@H](O)[C@@H](NC(=O)c4ccccc4)c4ccccc4)C(C)=C1C3(C)C)[C@]1(OC(C)=O)CO[C@@H]1C[C@@H]2O.COc1cc(NC(C)CCCNS(=O)(=O)c2ccc3ccccc3c2)c2ncccc2c1 (some centres undefined) [listing 2 of 2 here] | – | – | – | – | Reduction (MDA-MB-435 [5]): 36%
– | O=S(=O)(c1ccc2ccccc2c1)N(CCCCCCNc1ccnc2cc(Cl)ccc12)Cc1ccccc1 | 2000 nM | 1700 nM | – | – | –
– | CC(=O)O[C@H]1C(=O)[C@@]2(C)C([C@H](OC(=O)c3ccccc3)[C@]3(O)C[C@H](OC(=O)[C@H](O)[C@@H](NC(=O)c4ccccc4)c4ccccc4)C(C)=C1C3(C)C)[C@]1(OC(C)=O)CO[C@@H]1C[C@@H]2O.COc1cc(NC(C)CCCN(Cc2ccccc2)S(=O)(=O)c2ccc3ccccc3c2)c2ncccc2c1 (some centres undefined) [listing 1 of 2 here] | – | – | No inhibition | No inhibition | –
– | COc1cc(NC(C)CCCN(Cc2ccccc2)S(=O)(=O)c2ccc3ccccc3c2)c2ncccc2c1 (centres undefined) | > 10000 nM | > 10000 nM | – | – | inhibition at 10 µM (MDA-MB-435 [1]): 8%; inhibition at 10 µM (MDA-MB-435 [4]): 0%
– | CC(=O)O[C@H]1C(=O)[C@@]2(C)C([C@H](OC(=O)c3ccccc3)[C@]3(O)C[C@H](OC(=O)[C@H](O)[C@@H](NC(=O)c4ccccc4)c4ccccc4)C(C)=C1C3(C)C)[C@]1(OC(C)=O)CO[C@@H]1C[C@@H]2O.O=S(=O)(c1ccc2ccccc2c1)N(CCCCCCNc1ccnc2cc(Cl)ccc12)Cc1ccccc1 (some centres undefined) [listing 2 of 2 here] | – | – | No inhibition | No inhibition | –
99% | CC(=O)O[C@H]1C(=O)[C@@]2(C)C([C@H](OC(=O)c3ccccc3)[C@]3(O)C[C@H](OC(=O)[C@H](O)[C@@H](NC(=O)c4ccccc4)c4ccccc4)C(C)=C1C3(C)C)[C@]1(OC(C)=O)CO[C@@H]1C[C@@H]2O.O=S(=O)(c1ccc2ccccc2c1)N(CCCCNc1ccnc2cc(Cl)ccc12)Cc1ccccc1 (some centres undefined) [listing 1 of 2 here] | – | – | – | – | Reduction (MDA-MB-435 [5]): 70%
– | COc1cc(NC(C)CCCNS(=O)(=O)c2ccc3ccccc3c2)c2ncccc2c1 (centres undefined) | > 10000 nM | > 10000 nM | – | – | inhibition at 10 µM (MDA-MB-435 [1]): 8%; inhibition at 10 µM (MDA-MB-435 [4]): 16%
96% | CC(=O)O[C@H]1C(=O)[C@@]2(C)C([C@H](OC(=O)c3ccccc3)[C@]3(O)C[C@H](OC(=O)[C@H](O)[C@@H](NC(=O)c4ccccc4)c4ccccc4)C(C)=C1C3(C)C)[C@]1(OC(C)=O)CO[C@@H]1C[C@@H]2O.COc1cc(NC(C)CCCN(Cc2ccccc2)S(=O)(=O)c2ccc3ccccc3c2)c2ncccc2c1 (some centres undefined) [listing 2 of 2 here] | – | – | – | – | Reduction (MDA-MB-435 [9]): 55%
0% | CC(=O)O[C@H]1C(=O)[C@@]2(C)[C@H]([C@H](OC(=O)c3ccccc3)[C@]3(O)C[C@H](OC(=O)[C@H](O)[C@@H](NC(=O)c4ccccc4)c4ccccc4)C(C)=C1C3(C)C)[C@]1(OC(C)=O)CO[C@@H]1C[C@@H]2O [PACLITAXEL] | 612 nM | 8 nM | – | – | IC50 (MDA-MB-435 [10]): 490 nM
– | CC(=O)O[C@H]1C(=O)[C@@]2(C)C([C@H](OC(=O)c3ccccc3)[C@]3(O)C[C@H](OC(=O)[C@H](O)[C@@H](NC(=O)c4ccccc4)c4ccccc4)C(C)=C1C3(C)C)[C@]1(OC(C)=O)CO[C@@H]1C[C@@H]2O.O=S(=O)(c1ccc2ccccc2c1)N(CCCCNc1ccnc2cc(Cl)ccc12)Cc1ccccc1 (some centres undefined) [listing 2 of 2 here] | – | – | No inhibition | No inhibition | –
